Results from article PMC2858585 (DNA and cell biology, 2008).
“Also recorded” adds a separate entry of the source. Read-outs that look alike come from different tables or passages of the source.

Tests used:
Recombinant CEEH1 [1] = details: natural substrates, ref Harris et al. (2008); cited from earlier work
Recombinant SPEH1 [2] = molecular target: T1, Recombinant SPEH1 (Strongylocentrotus purpuratus, UniProt B2MWN2); experiment: Hydrolysis of EETs and EpOMEs analyzed by LC-MS/MS, recombinant SPEH1; type: biochemical; details: natural substrates, adjusted for estimated purity
Recombinant CEEH1 [3] = details: read-out: Recombinant CEEH1 IC50; PHOME as substrate; ref Harris et al. (2008); cited from earlier work
Recombinant SPEH1 [4] = molecular target: T1, Recombinant SPEH1; experiment: Fluorescent IC50 assay with PHOME as substrate, recombinant SPEH1; type: biochemical
SPEH2 [5] = experiment: Phosphatase assay with AttoPhos, SPEH2; type: biochemical, Strongylocentrotus purpuratus; details: AttoPhos as substrate
SPEH1 = experiment: Phosphatase assay with AttoPhos, SPEH1; type: biochemical, Strongylocentrotus purpuratus; details: AttoPhos as substrate
Recombinant SPEH1 [6] = molecular target: T1, Recombinant SPEH1; experiment: Inhibition of recombinant SPEH1, [3H] t-DPPO as substrate; type: biochemical; details: read-out: Recombinant SPEH1 IC50
Recombinant CEEH1 [7] = details: ref Harris et al. (2008), cited from earlier work
Recombinant SPEH1 [8] = molecular target: T1, Recombinant SPEH1; type: biochemical
SPEH2 [9] = experiment: Radiometric epoxide hydrolase assay with t-DPPO, recombinant SPEH2; type: biochemical, Strongylocentrotus purpuratus; details: t-DPPO as substrate
Method in brief: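 Recombinant enzyme with a C-terminal six-histidine tag, expressed in baculovirus-infected Trichoplusia ni High Five cells (0.1 MOI, 72 h at 28°C). […] The radiometric assay used tritium-labelled t-DPPO as substrate, with enzyme at 0.3 µg/mL, and was terminated at 10 min.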

Recombinant human sEH = details: ref Morisseau et al. (2000), cited from earlier work
[10] = t-DPPO as substrate, recombinant CEEH1
[11] = t-DPPO as substrate, recombinant SPEH1
[12] = t-DPPO as substrate, recombinant human sEH

CCCCC/C=C\C/C=C\CC1OC1C/C=C\CCCC(=O)O (stereo not drawn) [8,9-EET]
Specific activity (Recombinant CEEH1 [1]): 45.2 ± 1.00 nmol/min/mg | Specific activity (Recombinant SPEH1 [2]): 33 ± 7.2 nmol/min/mg

CCCCCC=CCC1OC1CCCCCCCC(=O)O (stereo not drawn) [9,10-EpOME, 9,10-epoxy-12-octadecenoate]
Specific activity (Recombinant CEEH1 [1]): 137 ± 1.77 nmol/min/mg | Specific activity (Recombinant SPEH1 [2]): 4800 ± 210 nmol/min/mg

CCCCC/C=C\C[C@H]1O[C@H]1C/C=C\C/C=C\CCCC(=O)O [11,12-EET]
Specific activity (Recombinant CEEH1 [1]): 205 ± 15.3 nmol/min/mg | Specific activity (Recombinant SPEH1 [2]): 490 ± 140 nmol/min/mg

CCCCCC1OC1C/C=C\C/C=C\C/C=C\CCCC(=O)O (stereo not drawn) [14,15-EET]
Specific activity (Recombinant CEEH1 [1]): 615 ± 10.8 nmol/min/mg | Specific activity (Recombinant SPEH1 [2]): 330 ± 64 nmol/min/mg

O=C(NC1CCCCC1)NC12CC3CC(CC(C3)C1)C2 [ACU, N-adamantyl-N′-cyclohexylurea]
IC50 (Recombinant CEEH1 [3]): 2500 ± 120 nM

O=C(O)CCCCCCCCCCCNC(=O)NC12CC3CC(CC(C3)C1)C2 [AUDA, 12-(3-adamantane-1-yl-ureido)-dodecanoic acid]
IC50 (Recombinant SPEH1 [4]): 160 ± 13 nM | IC50 (Recombinant CEEH1 [3]): 27 ± 0.29 nM

O=P(O)(O)Oc1ccc2nc(-c3nc4ccccc4s3)sc2c1 [AttoPhos]
Phosphatase activity of SPEH2 with AttoPhos (SPEH2 [5]): did not display phosphatase activity | Phosphatase activity of SPEH1 with AttoPhos (SPEH1): did not display phosphatase activity

CCCCCCCCCCCCNC(=O)NC1CCCCC1 [CDU, N-cyclohexyl-N′-dodecylurea]
IC50 (Recombinant CEEH1 [3]): 160 ± 23 nM

CCNC(=O)NC1CCCCC1 [CEU, N-cyclohexyl-N′-ethylurea]
IC50 (Recombinant CEEH1 [3]): > 50000 nM | IC50 (Recombinant SPEH1 [6]): > 50000 nM

O=C(NC1CCCCC1)NC1CCCCC1 [DCU, N,N′-dicyclohexylurea]
IC50 (Recombinant CEEH1 [3]): 41000 nM

c1ccc(CC2OC2c2ccccc2)cc1 (stereo not drawn) [t-DPPO]
Km (Recombinant CEEH1 [7]; [10]): 160 ± 21 µM | Specific activity (Recombinant CEEH1 [7]; [10]): 3000 ± 230 nmol/min/mg | kcat (Recombinant CEEH1 [7]; [10]): 12 ± 0.5 s⁻¹ | kcat/Km ratio (Recombinant CEEH1 [7]; t-DPPO, nematode enzyme, unit not given): 0.07 | Km (Recombinant SPEH1 [8]; [11]): 35 ± 1.2 µM | kcat (Recombinant SPEH1 [8]; [11]): 44 ± 0.71 s⁻¹ | Specific activity (Recombinant SPEH1 [8]; t-DPPO as substrate, recombinant SPEH1, adjusted for estimated purity): 3100 ± 270 nmol/min/mg | kcat/Km ratio (Recombinant SPEH1 [8]; t-DPPO, SPEH1, unit not given): 1.3 | EH activity of SPEH2 with t-DPPO (SPEH2 [9]): not active; also recorded: did not display activity | Km (Recombinant human sEH; [12]): 6.2 ± 0.6 µM | Specific activity (Recombinant human sEH; [12]): 4500 ± 200 nmol/min/mg | kcat (Recombinant human sEH; [12]): 4.3 ± 0.3 s⁻¹ | kcat/Km ratio (Recombinant human sEH; t-DPPO, human enzyme, unit not given): 0.7
